The target in test [1] is T1, Tyrosine-protein phosphatase non-receptor type 1 (Homo sapiens) (UniProt P18031).
T1 sequence (whole entry): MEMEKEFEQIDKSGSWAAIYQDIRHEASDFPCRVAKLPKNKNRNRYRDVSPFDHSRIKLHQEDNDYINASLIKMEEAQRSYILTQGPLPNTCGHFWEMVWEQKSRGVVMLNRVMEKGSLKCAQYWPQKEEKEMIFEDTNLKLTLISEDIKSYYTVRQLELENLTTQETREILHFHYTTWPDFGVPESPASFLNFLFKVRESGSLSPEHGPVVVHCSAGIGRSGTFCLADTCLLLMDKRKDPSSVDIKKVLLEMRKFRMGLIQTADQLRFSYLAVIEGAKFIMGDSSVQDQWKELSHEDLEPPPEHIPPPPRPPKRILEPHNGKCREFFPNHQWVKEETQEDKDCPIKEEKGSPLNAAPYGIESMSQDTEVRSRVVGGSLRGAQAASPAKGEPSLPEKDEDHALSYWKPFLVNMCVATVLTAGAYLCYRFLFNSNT
The experiment in a line: Competitive inhibition of human PTP1B catalytic subunit assessed as enzyme inactivation at 25 uM after 15 mins by spectrophotometry. The essentials:
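Thiol-free PTP1B (12.5 nM final) with compound at 25 µM and 20 mM pNPP in 50 mM Tris, 50 mM bis-Tris, 100 mM sodium acetate, 10 mM DETAPAC, 1% DMF, pH 7.2, 23 °C. Activity loss followed at 410 nm; apparent inactivation rate from first-order fit of progress curves; mean of three experiments.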

Test [2] concerns the target T2, Tyrosine-protein phosphatase non-receptor type 11 (Homo sapiens) (UniProt Q06124).
T2 sequence (whole entry): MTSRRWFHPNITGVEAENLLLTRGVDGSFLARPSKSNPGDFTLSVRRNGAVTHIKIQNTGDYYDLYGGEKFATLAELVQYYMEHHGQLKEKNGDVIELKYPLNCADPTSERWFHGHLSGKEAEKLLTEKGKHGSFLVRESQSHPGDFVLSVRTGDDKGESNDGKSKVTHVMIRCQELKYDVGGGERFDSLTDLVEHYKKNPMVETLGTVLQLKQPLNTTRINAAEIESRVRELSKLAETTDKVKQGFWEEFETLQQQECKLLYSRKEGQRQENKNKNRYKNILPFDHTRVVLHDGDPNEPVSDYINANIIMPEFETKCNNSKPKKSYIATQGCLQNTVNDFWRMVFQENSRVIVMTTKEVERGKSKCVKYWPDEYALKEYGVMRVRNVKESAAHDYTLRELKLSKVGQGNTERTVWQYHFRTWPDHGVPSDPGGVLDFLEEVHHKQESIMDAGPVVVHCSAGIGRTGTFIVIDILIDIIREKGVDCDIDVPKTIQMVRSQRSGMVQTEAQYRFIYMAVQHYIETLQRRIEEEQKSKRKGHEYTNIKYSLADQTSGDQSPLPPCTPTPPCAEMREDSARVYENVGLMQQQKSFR
The test can be described thus: Irreversible inhibition of SHP2 at 10 to 50 uM in presence of 100 mM dithiothreitol.

Test [3] concerns the target T1, Tyrosine-protein phosphatase non-receptor type 1 (Homo sapiens). Particulars: 50 uM.
The target is the same in test [4]. To be noted: 50 uM. This is another data set of the same source.
Test [5] has the same target. To be noted: 2 to 50 uM.
Test [6] has as its target T2, Tyrosine-protein phosphatase non-receptor type 11 (Homo sapiens). Particulars: 10 to 50 uM.
Test [7] has as its target T1, Tyrosine-protein phosphatase non-receptor type 1 (Homo sapiens). To be noted: 2 to 50 uM. The source holds these as a separate data set.
The target is the same in test [8]. Particulars: 2 to 50 uM. The source holds these as a separate data set.
The target is the same in test [9]. To be noted: 2 to 50 uM. The source holds these as a separate data set.
For test [10] the target is unchanged. Particulars: 2 to 50 uM. The source holds these as a separate data set.
The target in test [11] is T2, Tyrosine-protein phosphatase non-receptor type 11 (Homo sapiens). To be noted: 10 to 50 uM. The source holds these as a separate data set.
Test [12] concerns the target T1, Tyrosine-protein phosphatase non-receptor type 1 (Homo sapiens). Particulars: 50 uM. This is another data set of the same source.
Test [13] shares this target. To be noted: 50 uM. The source holds these as a separate data set.
Test [14] has as its target T2, Tyrosine-protein phosphatase non-receptor type 11 (Homo sapiens). Particulars: 10 to 50 uM. This is another data set of the same source.

The source made the active and inactive calls. The calls are words filed in the database; no cut-off is given here. Where only a bound is given, the exact number is not on record here.

Turning to `COc1ccc(-c2cc(=S)ss2)cc1`, the inhibition entry in test [1] was “Active”.

For `S=c1ccss1`, the inhibition entry in test [1] is “Active”. Further, in [2], the inhibition entry was “inactive”.

For `Cc1c(-c2cnccn2)ssc1=S`, the inhibition result in test [3], in [6] and in [11] was “inactive” each time. Further, the inhibition in test [4] was 50%; in [7], “tde”; in [12], over 97%; in test [13] it was 70%. Moreover, the inhibition entry in test [5], in [1], in test [8], in [9], in test [10] and in [14] was “Active” each time.

The inhibition is the change of the read-out against control, counted positive when it falls.

The values above are taken from ChEMBL document CHEMBL1212873, “Inactivation of protein tyrosine phosphatases by oltipraz and other cancer chemopreventive 1,2-dithiole-3-thiones” (Bioorg Med Chem, 2010).
